Legend:
[1] = Cytotoxicity against human SH-SY5Y cells assessed as inhibition of cell growth at 100 uM after 72 hrs by MTT assay; assay type: cell-based; conditions: read-out: GI
Procedure, shortened: (§1)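 SH-SY5Y cells grown in DMEM with 2 mM L-glutamine, streptomycin, 100 IU/mL penicillin, 1 mM non-essential amino acids, 10% heat-inactivated FBS, 37 °C, 5% CO₂. Seeded at 2000 cells/well, serum-starved 24 h for synchrony, then exposed to test compounds (DMSO below 0.1%) at various concentrations up to 100. Growth read by MTT colorimetric assay after 72 h.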

[2] = molecular target: T1, 5-hydroxytryptamine receptor 6 (Homo sapiens, UniProt P50406); test: Displacement of [3H]LSD from human 5-HT6 receptor expressed in HEK293 cell membranes at 100 nM incubated for 60 mins by radioligand binding assay
Procedure, shortened: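 Competition binding on membranes of HEK-293 cells transiently expressing human 5-HT6; 4 of protein incubated 60 min at 37 °C in duplicate with 2.5 nM [3H]-LSD in 50 mM Tris-HCl pH 7.4, 10 mM MgCl₂, 0.5 mM EDTA. Compounds tested at 10^-7 M for % displacement (n = 3), then Ki calculated. GF/C filtration, five ice-cold buffer washes.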

[3] = Cytotoxicity against human SH-SY5Y cells assessed as inhibition of cell growth after 72 hrs by MTT assay; assay type: cell-based; procedure, shortened: as §1
[4] = molecular target: T1, 5-hydroxytryptamine receptor 6; test: Displacement of [3H]LSD from human 5-HT6 receptor expressed in HEK293 cell membranes incubated for 60 mins by radioligand binding assay

T1 sequence (P50406 whole entry): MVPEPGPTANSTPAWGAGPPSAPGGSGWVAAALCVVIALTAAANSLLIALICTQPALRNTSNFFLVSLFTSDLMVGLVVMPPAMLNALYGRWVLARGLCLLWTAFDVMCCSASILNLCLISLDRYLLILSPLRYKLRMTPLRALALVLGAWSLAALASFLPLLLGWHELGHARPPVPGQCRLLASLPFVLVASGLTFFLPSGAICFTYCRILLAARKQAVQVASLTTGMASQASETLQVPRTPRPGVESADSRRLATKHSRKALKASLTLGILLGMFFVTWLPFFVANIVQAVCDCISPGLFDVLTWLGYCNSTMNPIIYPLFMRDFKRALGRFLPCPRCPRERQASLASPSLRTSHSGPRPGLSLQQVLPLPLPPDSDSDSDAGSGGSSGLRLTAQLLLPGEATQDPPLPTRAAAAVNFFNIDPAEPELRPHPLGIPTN

inhibition [2]	Ki [4]	SMILES	inhibition at 72 h, 100 µM [1]	IC50 [3]
37%	–	O=c1sc2cc(S(=O)(=O)Nc3ccccc3)ccc2n1CCN1CCCC1	–	10 µM
0%	–	O=c1sc2cc(NS(=O)(=O)c3ccc4ccccc4c3)ccc2n1CCN1CCCC1	28%	–
11%	–	O=c1sc2cc(NS(=O)(=O)c3ccccc3)ccc2n1CCN1CCCC1	25%	–
11%	–	O=c1sc2cc(S(=O)(=O)c3ccccc3)ccc2n1CCN1CCCCC1	–	44.1 µM
10%	–	CN(c1ccccc1)S(=O)(=O)c1ccc2c(c1)sc(=O)n2CCN1CCCC1	–	49.5 µM
7%	–	O=c1sc2cc(S(=O)(=O)Nc3ccccc3)ccc2n1CCN1CCCCC1	–	17.4 µM
0%	–	CN(c1ccccc1)S(=O)(=O)c1ccc2c(c1)sc(=O)n2CCN1CCCCC1	–	50 µM
0%	–	O=c1sc2cc(S(=O)(=O)Nc3cccc4ccccc34)ccc2n1CCN1CCCC1	–	68.6 µM
6%	–	O=c1sc2cc(NS(=O)(=O)c3ccccc3)ccc2n1CCN1CCCCC1	39%	–

Second part, the compound before the results:

SMILES	inhibition [2]	Ki [4]	inhibition at 72 h, 100 µM [1]	IC50 [3]
CN(C)CCn1c(=O)sc2cc(S(=O)(=O)Nc3ccccc3)ccc21	21%	–	0%	–
CN(c1cccc2ccccc12)S(=O)(=O)c1ccc2c(c1)sc(=O)n2CCN1CCCCC1	14%	–	–	91.9 µM
O=c1sc2cc(S(=O)(=O)Nc3cccc4ccccc34)ccc2n1CCN1CCCCC1	3%	–	–	25.2 µM
O=c1sc2cc(N(S(=O)(=O)c3ccccc3)S(=O)(=O)c3ccccc3)ccc2n1CCN1CCCC1	20%	–	19%	–
O=c1sc2cc(NS(=O)(=O)c3ccc4ccccc4c3)ccc2n1CCN1CCCCC1	4%	–	5%	–
CN(C)CCn1c(=O)sc2cc(S(=O)(=O)c3ccccc3)ccc21	16%	–	–	86.9 µM
CN(C)CCn1c(=O)sc2cc(S(=O)(=O)N(C)c3cccc4ccccc34)ccc21	0%	–	–	29 µM
CN(c1cccc2ccccc12)S(=O)(=O)c1ccc2c(c1)sc(=O)n2CCN1CCCC1	40%	–	–	102 µM
CN(C)CCn1c(=O)sc2cc(NS(=O)(=O)c3ccccc3)ccc21	5%	–	20%	–
CN(C)CCn1c(=O)sc2cc(S(=O)(=O)N(C)c3ccccc3)ccc21	5%	–	–	91 µM
CN(C)CCn1c(=O)sc2cc(NS(=O)(=O)c3ccc4ccccc4c3)ccc21	22%	–	17%	–
CN(C)CCn1c(=O)sc2cc(S(=O)(=O)Nc3cccc4ccccc34)ccc21	–	0.1 µM	–	45.7 µM
